In publication PMC2413043 (The Journal of Experimental Medicine, 2008):
“And” between values parts separate entries of the source, which are not always exact repeats. Equal entries are not always repeated. “Also recorded” adds a separate entry of the source.

Tests used:
RAW macrophages = assay: Cytotoxicity of MAPK inhibitors; assay type: cell-based, mouse; conditions: unpublished data
p300 HAT domain = assay: In vitro acetylation of MKP-1 docking domain peptides by p300; assay type: biochemical; conditions: recombinant p300 HAT domain, labelled acetyl-CoA, 30°C 10 min, autoradiography
NOS2 = NOS2 protein levels by immunoblot in RAW cells; assay type: cell-based, mouse; conditions: macrophages, TLR agonist 16 h
Outline: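 RAW 264.7 cells were handled in two ways. For agonist response, cells were exposed to the TLR agonists PGN, poly(I:C), LPS or E. coli for 16 h, with or without TSA. For TSA dose-response, cells were pretreated with increasing TSA for 1 h, then given LPS 100 ng/ml for 6 h, with ERα as the blot control. In both, lysates were immunoblotted for NOS2.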

HEK293 cells = assay: Acetylation of HA-MKP-1 in HEK293 cells; assay type: cell-based; conditions: IP acetyl-lysine, blot HA
phospho-p38 = assay: Dephosphorylation of recombinant phospho-p38 by recombinant MKP-1; assay type: biochemical; conditions: for dephosphorylation of phospho-p38, without p300: recombinant MKP-1, immunoblot; for dephosphorylation of phospho-p38, effect of adding p300: recombinant MKP-1 acetylated with p300, immunoblot
Outline: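 Recombinant His-MKP-1 made from pRSET-His-MKP-1 by in vitro transcription and translation. It was incubated with recombinant p300 and cold acetyl-CoA, or with control. It was then incubated with recombinant phospho-p38, and remaining phospho-p38 was detected by immunoblotting.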

p38 = assay: Phospho-p38 in MKP-1 KO MEFs rescued with MKP-1; assay type: cell-based, mouse; conditions: 4-HT, then LPS and TSA 1 h
Outline: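 MKP-1−/− fibroblasts were immortalized with SV40 T-antigen and transfected with MKP-1(WT)-ERα or MKP-1(K57R)-ERα. Expression was induced with 200 nM 4-hydroxytamoxifen, then cells were treated with LPS and TSA for 1 h. Lysates were immunoblotted for phospho-p38, total p38 and the ER tag.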

TNF-α = assay: LPS-induced TNF-α RNA in MKP-1 KO MEFs rescued with MKP-1; assay type: cell-based, mouse; conditions: 4-HT, then LPS and TSA 1 h; RT-PCR
MKP-1 catalytic = assay type: biochemical; conditions: OMFP, A 477 nm, 30°C, 0–40 min, n = 2 ± SD
Outline: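 Recombinant MKP-1 (0.66 μg) was acetylated or not with recombinant p300 HAT (2.5 μg) and 5 μl of 1 mM acetyl-CoA stock for 30 min at 30°C. Recombinant p38 (2 μg) or control was added for 1 h at 30°C. The substrate 3-O-methylfluorescein phosphate was then added and A477 nm monitored at 30°C. n = 2, ± SD.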

Molecule: C[S+]([O-])c1ccc(-c2nc(-c3ccncc3)c(-c3ccc(F)cc3)[nH]2)cc1 (centres unmarked) [SB203580]
- cytotoxicity (RAW macrophages): not cytotoxic

Molecule: Oc1c2ccccc2c2c3c(cccc13)N=N2 [SP600125]
- cytotoxicity (RAW macrophages): not cytotoxic

Molecule: N#CC(=C(/N)Sc1ccccc1N)/C(C#N)=C(/N)Sc1ccccc1N [U0126]
- cytotoxicity (RAW macrophages): not cytotoxic

Molecule: RFSTIVRRRAKGAMGLEHIVPNAELRGRLLA [MKP-1(47–76)(WT)]
- acetylation of peptide by p300 (p300 HAT domain): p300 acetylates MKP-1(47–76)

Molecule: RFSTIVRRRARGAMGLEHIVPNAELRGRLLA [MKP-1(47–76)(K57R)]
- acetylation of peptide by p300 (p300 HAT domain): p300 cannot acetylate MKP-1(47–76)(K57R)

Molecule: peptidoglycan
- NOS2 expression, activation by TLR agonist alone (NOS2): can activate NOS2 expression in macrophages

B1: HA-MKP-1(K57R) (protein, UniProt P28562 1-367, looked up, variant K57R)
Dual specificity protein …: MVMEVGTLDAGGLRALLGERAAQCLLLDCRSFFAFNAGHIAGSVNVRFSTIVRRRARGAMGLEHIVPNAELRGRLLAGAYHAVVLLDERSAALDGAKRDGTLALAAGALCREARAAQVFFLKGGYEAFSASCPELCSKQSTPMGLSLPLSTSVPDSAESGCSSCSTPLYDQGGPVEILPFLYLGSAYHASRKDMLDALGITALINVSANCPNHFEGHYQYKSIPVEDNHKADISSWFNEAIDFIDSIKNAGGRVFVHCQAGISRSATICLAYLMRTNRVKLDEAFEFVKQRRSIISPNFSFMGQLLQFESQVLAPHCSAEAGSPAMAVLDRGTSTTTVFNFPVSIPVHSTNSALSYLQSPITTSPSC
modifications: HA tag
- acetylation of HA-MKP-1 in cells in response to LPS and TSA (HEK293 cells): MKP-1(K57R) is not

B2: MKP-1(WT): recombinant or ectopically expressed wild-type MKP-1 (protein)
chain: MVMEVGILDAGGLRALLREGAAQCLLLDCRSFFAFNAGHIAGSVNVRFSTIVRRRAKGAMGLEHIVPNAELRGRLLAGAYHAVVLLDERSASLDGAKRDGTLALAAGALCREARSTQVFFLQGGYEAFSASCPELCSKQSTPTGLSLPLSTSVPDSAESGCSSCSTPLYDQGGPVEILSFLYLGSAYHASRKDMLDALGITALINVSANCPNHFEGHYQYKSIPVEDNHKADISSWFNEAIDFIDSIKDAGGRVFVHCQAGISRSATICLAYLMRTNRVKLDEAFEFVKQRRSIISPNFSFMGQLLQFESQVLAPHCSAEAGSPAMAVLDRGTSTTTVFNFPVSIPVHPTNSALNYLKSPITTSPSC
modifications: left off: ERα ligand-binding domain, end not stated, kept
- dephosphorylation of phospho-p38, without p300 (phospho-p38): reduces phosphorylation of p38
- dephosphorylation of phospho-p38, effect of adding p300 (phospho-p38): further decrease in phosphorylation of p38
- effect of TSA on phospho-p38 in MKP-1 KO MEFs after ectopic expression (p38): restores the ability of TSA to decrease phospho-p38 levels

B3: MKP-1(K57R) (protein, UniProt P28562 1-367, looked up, variant K57R)
Dual specificity protein …: MVMEVGTLDAGGLRALLGERAAQCLLLDCRSFFAFNAGHIAGSVNVRFSTIVRRRARGAMGLEHIVPNAELRGRLLAGAYHAVVLLDERSAALDGAKRDGTLALAAGALCREARAAQVFFLKGGYEAFSASCPELCSKQSTPMGLSLPLSTSVPDSAESGCSSCSTPLYDQGGPVEILPFLYLGSAYHASRKDMLDALGITALINVSANCPNHFEGHYQYKSIPVEDNHKADISSWFNEAIDFIDSIKNAGGRVFVHCQAGISRSATICLAYLMRTNRVKLDEAFEFVKQRRSIISPNFSFMGQLLQFESQVLAPHCSAEAGSPAMAVLDRGTSTTTVFNFPVSIPVHSTNSALSYLQSPITTSPSC
- dephosphorylation of phospho-p38, without p300 (phospho-p38): can decrease the phosphorylation of p38
- dephosphorylation of phospho-p38, effect of adding p300 (phospho-p38): no further effect on MKP-1 dephosphorylation of p38
- effect of TSA on phospho-p38 in MKP-1 KO MEFs after ectopic expression (p38): cannot restore the effects of TSA upon phospho-p38
- effect of TSA on LPS-induced TNF-α in MKP-1 KO MEFs after ectopic expression (TNF-α): not with MKP-1(K57R)

B4: MKP-1: Recombinant MKP-1, acetylated or not with p300 and acetyl-CoA (protein, UniProt P28562 1-367, looked up)
Dual specificity protein …: MVMEVGTLDAGGLRALLGERAAQCLLLDCRSFFAFNAGHIAGSVNVRFSTIVRRRAKGAMGLEHIVPNAELRGRLLAGAYHAVVLLDERSAALDGAKRDGTLALAAGALCREARAAQVFFLKGGYEAFSASCPELCSKQSTPMGLSLPLSTSVPDSAESGCSSCSTPLYDQGGPVEILPFLYLGSAYHASRKDMLDALGITALINVSANCPNHFEGHYQYKSIPVEDNHKADISSWFNEAIDFIDSIKNAGGRVFVHCQAGISRSATICLAYLMRTNRVKLDEAFEFVKQRRSIISPNFSFMGQLLQFESQVLAPHCSAEAGSPAMAVLDRGTSTTTVFNFPVSIPVHSTNSALSYLQSPITTSPSC
modifications: optionally acetylated
- phosphatase activity, effect of recombinant p38 (MKP-1 catalytic): increases the phosphatase activity of MKP-1
- increase of phosphatase activity by acetylation in the presence of p38 (MKP-1 catalytic; p300 and acetyl-CoA 30 min at 30°C, then p38 1 h at 30°C): ~125% and > 100%
- phosphatase activity, effect of acetylation without p38 (MKP-1 catalytic; p300 and acetyl-CoA): negligible effect on phosphatase activity; also recorded: does not affect phosphatase activity of the enzyme alone
